According to ChEMBL document CHEMBL1212900, “Falcipain inhibitors: optimization studies of the 2-pyrimidinecarbonitrile lead series” (J Med Chem, 2010):

system: not listed separately; assay: Inhibition of Plasmodium falciparum falcipain-2 expressed in Escherichia coli; settings: not given
Summary of the method: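 Recombinant E. coli-expressed, refolded enzyme at 0.25 nM in 100 mM sodium acetate pH 5.5, 500 μM CHAPS, 10 mM DTT, DMSO ≤1%. Substrate H-D-Val-Leu-Arg-AFC at 30 μM final. Inhibitor dilutions mixed with substrate, enzyme added last; fluorescence followed 1 h at room temperature. IC50 from percent activity versus concentration.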

First: CN1CCN(Cc2ccc(C(=O)NN(Cc3ccccc3)c3nc(C#N)ncc3Br)cc2)CC1
Second: CN1CCN(Cc2ccc(C(=O)NN(CCc3ccccc3)c3nc(C#N)ncc3Br)cc2)CC1
The IC50 of the first is 4.6-fold lower: 0.005 µM for the first, 0.023 µM for the second.

First: CN1CCN(Cc2ccc(C(=O)NN(CC3CC=CC3)c3nc(C#N)ncc3Br)cc2)CC1
Second: CN1CCN(Cc2ccc(C(=O)NN(CC3CCOCC3)c3nc(C#N)ncc3Br)cc2)CC1
The IC50 of the first is 16-fold lower: 0.0007 µM for the first, 0.011 µM for the second.

Compared with `CN1CCN(Cc2ccc(C(=O)NN(c3nc(C#N)ncc3Br)C3CCC3)cc2)CC1`, `CN1CCN(Cc2ccc(C(=O)NN(c3nc(C#N)ncc3Br)C3CCCC3)cc2)CC1` is lower in IC50: 0.002 µM for the first, < 0.0005 µM for the second.

Going from `CN1CCN(Cc2ccc(C(=O)NN(c3nc(C#N)ncc3Br)C3CCCCC3)cc2)CC1` to `CN1CCN(Cc2ccc(C(=O)NN(c3nc(C#N)ncc3Br)C3CCOCC3)cc2)CC1`, the IC50 rises from 0.0005 µM to 0.0009 µM (1.8-fold). The first is the more potent here.

Compared with `CN1CCN(Cc2ccc(C(=O)NN(c3nc(C#N)ncc3Br)C3CCCC3(C)C)cc2)CC1` (configuration not stated), `C[C@@H]1CCC[C@H]1N(NC(=O)c1ccc(CN2CCN(C)CC2)cc1)c1nc(C#N)ncc1Br` is 10-fold lower in IC50: 0.002 µM for the first, 0.0002 µM for the second.

Going from `CC1CCC(N(NC(=O)c2ccc(CN3CCN(C)CC3)cc2)c2nc(C#N)ncc2Br)C1` (configuration not stated) to `CC(=O)N1CCC(N(NC(=O)c2ccc(CN3CCN(C)CC3)cc2)c2nc(C#N)ncc2Br)CC1`, the IC50 falls from 0.0009 µM to < 0.0005 µM.

Compared with `CN1CCN(Cc2ccc(C(=O)NN(CC3CCCO3)c3nc(C#N)ncc3Br)cc2)CC1` (configuration not stated), `CC1OCCC1CN(NC(=O)c1ccc(CN2CCN(C)CC2)cc1)c1nc(C#N)ncc1Br` (configuration not stated) is 7-fold lower in IC50: 0.014 µM for the first, 0.002 µM for the second.

Going from `CN1CCN(Cc2ccc(C(=O)NN(Cc3ccco3)c3nc(C#N)ncc3Br)cc2)CC1` to `CN1CCN(Cc2ccc(C(=O)NN(Cc3ccoc3)c3nc(C#N)ncc3Br)cc2)CC1`, the IC50 falls from 0.004 µM to 0.002 µM (2-fold). The second is the more potent here.

Compared with `CC(=O)NC1CCC(N(NC(=O)c2ccc(CN3CCN(C)CC3)cc2)c2nc(C#N)ncc2Br)CC1` (configuration not stated), `CC(C)CN(NC(=O)c1ccc(N2CCN(C)CC2)cc1)c1nc(C#N)ncc1Br` is lower in IC50: 0.008 µM for the first, < 0.0002 µM for the second. The second is the more potent here.

Compared with `CCCN1CCN(c2ccc(C(=O)NN(CC(C)C)c3nc(C#N)ncc3Br)cc2)CC1`, `CC(C)CN(NC(=O)c1ccc(OCCN2CCOCC2)cc1)c1nc(C#N)ncc1Br` is higher in IC50: < 0.0005 µM for the first, 0.003 µM for the second.

First: CC(C)CN(NC(=O)c1ccc(OCCN2CCOCC2)cc1)c1nc(C#N)ncc1Cl
Second: CC(C)CN(NC(=O)c1ccc(N2CCOCC2)nc1)c1nc(C#N)ncc1Br
The IC50 of the first is 10-fold higher: 0.002 µM for the first, 0.0002 µM for the second. The second is the more potent here.

Going from `CC(C)CN(NC(=O)c1ccc(CN2CCN(C)CC2)o1)c1nc(C#N)ncc1Br` to `CC(C)CN(NC(=O)c1ccc(CN2CCN(C)CC2)s1)c1nc(C#N)ncc1Br`, the IC50 falls from 0.0007 µM to 0.0002 µM (3.5-fold). The second is the more potent here.

system: Plasmodium falciparum; assay: Antiplasmodial activity against Plasmodium falciparum W2 after 48 hrs; assay type: functional, organism-based; settings: W2, 48 h
Summary of the method: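 W2 P. falciparum grown in human erythrocytes, 2% hematocrit, RPMI with 10% human serum or 0.5% AlbuMAX II; sorbitol-synchronized. Serial dilutions from DMSO stocks added at ring stage for 48 h, medium and drug renewed at 24 h. Cells fixed in 1% formaldehyde, stained with YOYO-1, parasitemia counted by flow cytometry; IC50 from percent parasitemia versus untreated controls.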

`CN1CCN(Cc2ccc(C(=O)NN(Cc3ccccc3)c3nc(C#N)ncc3Br)cc2)CC1` and `CN1CCN(Cc2ccc(C(=O)NN(CCc3ccccc3)c3nc(C#N)ncc3Br)cc2)CC1` are within 1.5-fold of each other in IC50: 2.37 µM for the first, 2.18 µM for the second.

Going from `CN1CCN(Cc2ccc(C(=O)NN(CC3CC=CC3)c3nc(C#N)ncc3Br)cc2)CC1` to `CN1CCN(Cc2ccc(C(=O)NN(CC3CCOCC3)c3nc(C#N)ncc3Br)cc2)CC1`, the IC50 rises from 0.098 µM to 0.31 µM (3.2-fold).

First: CN1CCN(Cc2ccc(C(=O)NN(c3nc(C#N)ncc3Br)C3CCC3)cc2)CC1
Second: CN1CCN(Cc2ccc(C(=O)NN(c3nc(C#N)ncc3Br)C3CCCC3)cc2)CC1
The IC50 of the first is 3.8-fold higher: 0.09 µM for the first, 0.024 µM for the second.

Going from `CN1CCN(Cc2ccc(C(=O)NN(c3nc(C#N)ncc3Br)C3CCCCC3)cc2)CC1` to `CN1CCN(Cc2ccc(C(=O)NN(c3nc(C#N)ncc3Br)C3CCOCC3)cc2)CC1`, the IC50 rises from 0.027 µM to 0.059 µM (2.2-fold). The first is the more potent here.

First: CN1CCN(Cc2ccc(C(=O)NN(c3nc(C#N)ncc3Br)C3CCCC3(C)C)cc2)CC1 (configuration not stated)
Second: C[C@@H]1CCC[C@H]1N(NC(=O)c1ccc(CN2CCN(C)CC2)cc1)c1nc(C#N)ncc1Br
The IC50 of the first is 21-fold higher: 0.104 µM for the first, 0.005 µM for the second. The second is the more potent here.

Compared with `CC1CCC(N(NC(=O)c2ccc(CN3CCN(C)CC3)cc2)c2nc(C#N)ncc2Br)C1` (configuration not stated), `CC(=O)N1CCC(N(NC(=O)c2ccc(CN3CCN(C)CC3)cc2)c2nc(C#N)ncc2Br)CC1` is 2.4-fold lower in IC50: 0.068 µM for the first, 0.028 µM for the second. The second is the more potent here.

First: CN1CCN(Cc2ccc(C(=O)NN(CC3CCCO3)c3nc(C#N)ncc3Br)cc2)CC1 (configuration not stated)
Second: CC1OCCC1CN(NC(=O)c1ccc(CN2CCN(C)CC2)cc1)c1nc(C#N)ncc1Br (configuration not stated)
The IC50 of the first is 9.7-fold higher: 1.88 µM for the first, 0.193 µM for the second.

Going from `CN1CCN(Cc2ccc(C(=O)NN(Cc3ccco3)c3nc(C#N)ncc3Br)cc2)CC1` to `CN1CCN(Cc2ccc(C(=O)NN(Cc3ccoc3)c3nc(C#N)ncc3Br)cc2)CC1`, the IC50 falls from 0.721 µM to 0.333 µM (2.2-fold).

Compared with `CC(=O)NC1CCC(N(NC(=O)c2ccc(CN3CCN(C)CC3)cc2)c2nc(C#N)ncc2Br)CC1` (configuration not stated), `CC(C)CN(NC(=O)c1ccc(N2CCN(C)CC2)cc1)c1nc(C#N)ncc1Br` is 40-fold lower in IC50: 1.31 µM for the first, 0.033 µM for the second. The second is the more potent here.

Going from `CCCN1CCN(c2ccc(C(=O)NN(CC(C)C)c3nc(C#N)ncc3Br)cc2)CC1` to `CC(C)CN(NC(=O)c1ccc(OCCN2CCOCC2)cc1)c1nc(C#N)ncc1Br`, the IC50 rises from 0.025 µM to 0.622 µM (25-fold). The first is the more potent here.

Going from `CC(C)CN(NC(=O)c1ccc(OCCN2CCOCC2)cc1)c1nc(C#N)ncc1Cl` to `CC(C)CN(NC(=O)c1ccc(N2CCOCC2)nc1)c1nc(C#N)ncc1Br`, the IC50 rises from 0.87 µM to 1.53 µM (1.8-fold). The first is the more potent here.

Going from `CC(C)CN(NC(=O)c1ccc(CN2CCN(C)CC2)o1)c1nc(C#N)ncc1Br` to `CC(C)CN(NC(=O)c1ccc(CN2CCN(C)CC2)s1)c1nc(C#N)ncc1Br`, the IC50 falls from 0.021 µM to 0.01 µM (2.1-fold). The second is the more potent here.

system: not listed separately; assay: Inhibition of Plasmodium falciparum falcipain-3 expressed in Escherichia coli; settings: not given
Summary of the method: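 Refolded recombinant enzyme from E. coli, 2 nM, in 100 mM sodium acetate pH 5.5 with 500 μM CHAPS and 10 mM DTT, DMSO up to 1%. H-D-Val-Leu-Arg-AFC at 150 μM final. Reaction started by enzyme addition; fluorescence monitored 1 h at room temperature. IC50 derived from percent activity plotted against inhibitor concentration.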

Going from `CN1CCN(Cc2ccc(C(=O)NN(Cc3ccccc3)c3nc(C#N)ncc3Br)cc2)CC1` to `CN1CCN(Cc2ccc(C(=O)NN(CCc3ccccc3)c3nc(C#N)ncc3Br)cc2)CC1`, the IC50 falls from 0.335 µM to 0.105 µM (3.2-fold). The second is the more potent here.

Going from `CN1CCN(Cc2ccc(C(=O)NN(CC3CC=CC3)c3nc(C#N)ncc3Br)cc2)CC1` to `CN1CCN(Cc2ccc(C(=O)NN(CC3CCOCC3)c3nc(C#N)ncc3Br)cc2)CC1`, the IC50 rises from 0.016 µM to 0.135 µM (8.4-fold). The first is the more potent here.

First: CN1CCN(Cc2ccc(C(=O)NN(c3nc(C#N)ncc3Br)C3CCC3)cc2)CC1
Second: CN1CCN(Cc2ccc(C(=O)NN(c3nc(C#N)ncc3Br)C3CCCC3)cc2)CC1
The IC50 of the first is 16-fold higher: 0.173 µM for the first, 0.011 µM for the second. The second is the more potent here.

First: CN1CCN(Cc2ccc(C(=O)NN(c3nc(C#N)ncc3Br)C3CCCCC3)cc2)CC1
Second: CN1CCN(Cc2ccc(C(=O)NN(c3nc(C#N)ncc3Br)C3CCOCC3)cc2)CC1
The IC50 of the first is 2.8-fold lower: 0.006 µM for the first, 0.017 µM for the second. The first is the more potent here.

Compared with `CN1CCN(Cc2ccc(C(=O)NN(c3nc(C#N)ncc3Br)C3CCCC3(C)C)cc2)CC1` (configuration not stated), `C[C@@H]1CCC[C@H]1N(NC(=O)c1ccc(CN2CCN(C)CC2)cc1)c1nc(C#N)ncc1Br` is 37-fold lower in IC50: 0.11 µM for the first, 0.003 µM for the second. The second is the more potent here.

Going from `CC1CCC(N(NC(=O)c2ccc(CN3CCN(C)CC3)cc2)c2nc(C#N)ncc2Br)C1` (configuration not stated) to `CC(=O)N1CCC(N(NC(=O)c2ccc(CN3CCN(C)CC3)cc2)c2nc(C#N)ncc2Br)CC1`, the IC50 falls from 0.045 µM to 0.026 µM (1.7-fold).

`CN1CCN(Cc2ccc(C(=O)NN(CC3CCCO3)c3nc(C#N)ncc3Br)cc2)CC1` (configuration not stated) and `CC1OCCC1CN(NC(=O)c1ccc(CN2CCN(C)CC2)cc1)c1nc(C#N)ncc1Br` (configuration not stated) are within 1.5-fold of each other in IC50: 0.099 µM for the first, 0.075 µM for the second.

`CN1CCN(Cc2ccc(C(=O)NN(Cc3ccco3)c3nc(C#N)ncc3Br)cc2)CC1` and `CN1CCN(Cc2ccc(C(=O)NN(Cc3ccoc3)c3nc(C#N)ncc3Br)cc2)CC1` are within 1.5-fold of each other in IC50: 0.18 µM for the first, 0.133 µM for the second.

Compared with `CC(=O)NC1CCC(N(NC(=O)c2ccc(CN3CCN(C)CC3)cc2)c2nc(C#N)ncc2Br)CC1` (configuration not stated), `CC(C)CN(NC(=O)c1ccc(N2CCN(C)CC2)cc1)c1nc(C#N)ncc1Br` is 2.8-fold lower in IC50: 0.088 µM for the first, 0.032 µM for the second.

First: CCCN1CCN(c2ccc(C(=O)NN(CC(C)C)c3nc(C#N)ncc3Br)cc2)CC1
Second: CC(C)CN(NC(=O)c1ccc(OCCN2CCOCC2)cc1)c1nc(C#N)ncc1Br
The IC50 of the first is 4.5-fold lower: 0.032 µM for the first, 0.145 µM for the second. The first is the more potent here.

First: CC(C)CN(NC(=O)c1ccc(OCCN2CCOCC2)cc1)c1nc(C#N)ncc1Cl
Second: CC(C)CN(NC(=O)c1ccc(N2CCOCC2)nc1)c1nc(C#N)ncc1Br
The IC50 of the first is 1.7-fold higher: 0.09 µM for the first, 0.053 µM for the second. The second is the more potent here.

`CC(C)CN(NC(=O)c1ccc(CN2CCN(C)CC2)o1)c1nc(C#N)ncc1Br` and `CC(C)CN(NC(=O)c1ccc(CN2CCN(C)CC2)s1)c1nc(C#N)ncc1Br` are the same in IC50: 0.012 µM for the first, 0.012 µM for the second.
